Results of several laboratories.
Protocols differ between the studies behind these lines. Converted amounts (≈) assume the structure as drawn.
Organism: Cryptococcus neoformans

For `O=C(CCCCCCCCCC[P+](c1ccccc1)(c1ccccc1)c1ccccc1)Nc1ccc(O)c(O)c1.[Br-]`, the MIC was > 32 µg/mL (microbial growth, broth dilution; ATCC208821; 24 h).
The IC50 of `C#CCCCCCCCCCCCC(O)CC(O)CO` (stereo not drawn) is reported as 8 µg/mL (≈ 28.1 µM) (microbial growth, broth dilution; ATCC90113).
With `C[C@@H]1[C@H](O)[C@@H](C)/C=C/C=C/C=C/C=C/C=C/C=C/C=C/[C@H](O[C@@H]2O[C@H](C)[C@@H](O)[C@H](N)[C@@H]2O)C[C@@H]2O[C@](O)(C[C@@H](O)C[C@@H](O)[C@H](O)CC[C@@H](O)C[C@@H](O)CC(=O)O[C@H]1C)C[C@H](O)[C@H]2C(=O)O` the MIC was 0.68 µM (microbial growth; ATCC90113).
For `O=C(CCc1cc(O)c(O)c(O)c1)NCCCCCCCC[P+](c1ccccc1)(c1ccccc1)c1ccccc1.[Br-]`, the MIC was > 32 µg/mL (microbial growth, broth dilution; ATCC208821; 24 h).
For `C=CCCCCCCCCCCCC(O)CC(O)CO` (stereo not drawn), the IC50 was > 200 µg/mL (microbial growth, broth dilution; ATCC90113).
For `C[C@@H]1[C@H](O)[C@@H](C)/C=C/C=C/C=C/C=C/C=C/C=C/C=C/[C@H](O[C@@H]2O[C@H](C)[C@@H](O)[C@H](N)[C@@H]2O)C[C@@H]2O[C@](O)(C[C@@H](O)C[C@@H](O)[C@H](O)CC[C@@H](O)C[C@@H](O)CC(=O)O[C@H]1C)C[C@H](O)[C@H]2C(=O)O`, the IC50 was 0.69 µg/mL (≈ 0.747 µM) (microbial growth, broth dilution; ATCC90113).
`O=C(CCCCCCCC[P+](c1ccccc1)(c1ccccc1)c1ccccc1)Nc1cc(O)c(O)c(O)c1.[Br-]` gave an MIC of 8 µg/mL (microbial growth, broth dilution; ATCC208821; 24 h).
For `C#CCCCCCCCCC=CCC(O)CC(O)CO` (stereo not drawn), the IC50 was > 8 µg/mL (microbial growth, broth dilution; ATCC90113).
`C[C@@H]1[C@H](O)[C@@H](C)/C=C/C=C/C=C/C=C/C=C/C=C/C=C/[C@H](O[C@@H]2O[C@H](C)[C@@H](O)[C@H](N)[C@@H]2O)C[C@@H]2O[C@](O)(C[C@@H](O)C[C@@H](O)[C@H](O)CC[C@@H](O)C[C@@H](O)CC(=O)O[C@H]1C)C[C@H](O)[C@H]2C(=O)O` gave an MFC of 1.5 µg/mL (≈ 1.62 µM) (microbial killing; ATCC90113).
